# Key:
# [1] = target: Phosphodiesterase; PDE3 & PDE4; assay: Inhibition of dog left ventricle sarcoplasmic reticulum bound low-Km c-AMP phosphodiesterase; assay type: protein assay, Canis lupus familiaris
# Summary of the method: (§1)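 SR vesicles from dog left ventricle, isolated on a sucrose gradient after Ca2+ oxalate loading. Radiochemical assay at 30 °C with 1 µM [3H]cAMP, 12 mM Tris-HCl, 0.5 mM MgCl2, 137 mM NaCl and 20 mM glucose; products separated on Dowex after 5'-nucleotidase step. Less than 25% substrate hydrolysed. Triplicates at 10 concentrations (10^-9–10^-4 M), DMSO 1%. IC50 from Hill plot of mean curve over at least 3 preparations.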
# [2] = tested on: cardiac myofibrillar ATPase (Canis familiaris); assay: Shift induced by 100 uM of compound, of the [Ca2+] concentration required for half-maximal activation of the canine cardiac myofibrillar ATPase; conditions: Canis lupus familiaris
# [3] = tested on: cardiac myofibrillar ATPase (Canis familiaris); assay: Change in calcium-induced activation of canine cardiac myofibrillar ATPase at 200 uM; conditions: Canis lupus familiaris
# Canis familiaris [4] = assay: Peak response for contractility was determined in conscious Dog at the dose of 30 ug/kg by peroral administration and measured as% changes of control; conditions: route oral
# [5] = tested on: cardiac myofibrillar ATPase (Canis familiaris); assay: Shift induced by 30 uM of compound, of the [Ca2+] concentration required for half-maximal activation of the canine cardiac myofibrillar ATPase; conditions: Canis lupus familiaris
# Canis familiaris [6] = assay: Peak response for heart rate was determined in conscious Dog at the dose of 30 ug/kg by peroral administration and measured as% changes of control; conditions: route oral
# [7] = Inhibition of dog left ventricle sarcoplasmic reticulum bound low-Km cAMP phosphodiesterase; parameters: species or system Canis lupus familiaris; summary of the method: as §1
# [8] = tested on: cardiac myofibrillar ATPase (Canis familiaris); assay: Shift induced by 200 uM of compound, of the [Ca2+] concentration required for half-maximal activation of the canine cardiac myofibrillar ATPase; conditions: Canis lupus familiaris
# [9] = tested on: cardiac myofibrillar ATPase (Canis familiaris); assay: c[Ca2+] concentration required for half-maximal activation of the cardiac myofibrillar ATPase at 30 uM dose of the compound; conditions: Canis lupus familiaris
# [10] = tested on: cardiac myofibrillar ATPase (Canis familiaris); assay: c[Ca2+] concentration required for half-maximal activation of the cardiac myofibrillar ATPase at 100 uM dose of the compound; conditions: Canis lupus familiaris
# [11] = tested on: cardiac myofibrillar ATPase (Canis familiaris); assay: Shift induced by 1 uM of compound, of the [Ca2+] concentration required for half-maximal activation of the canine cardiac myofibrillar ATPase; conditions: Canis lupus familiaris
# [12] = tested on: cardiac myofibrillar ATPase (Canis familiaris); assay: Shift induced by 10 uM of compound, of the [Ca2+] concentration required for half-maximal activation of the canine cardiac myofibrillar ATPase; conditions: Canis lupus familiaris
# [13] = tested on: cardiac myofibrillar ATPase (Canis familiaris); assay: Shift induced by 3 uM of compound, of the [Ca2+] concentration required for half-maximal activation of the canine cardiac myofibrillar ATPase; conditions: Canis lupus familiaris
IC50 [1] [nM],Delta pCa50 [3],Delta pCa50 [5],Compound,other results
240,–,–,CC1CC(=O)NN=C1c1ccc2c(c1)C(C)(C)C(=O)N2 (stereo not given),Delta pCa50 [2]: -0.09
1200,0.39,–,CSC1(C)C(=O)Nc2ccc(C3=NNC(=O)SC3)cc21 (stereo not given),–
–,0.08,–,O=C1Cc2cc(C3=NNC(=O)SC3)ccc2N1,–
–,–,0.33,CC1SC(=O)NN=C1c1ccc2c(c1)CC(C)(C)C(=O)N2 (stereo not given),Change (Canis familiaris [4]): 26%; Change (Canis familiaris [6]): 24%
960,–,–,CC1OC(=O)NN=C1c1ccc2c(c1)C(C)(C)C(=O)N2 (stereo not given),Delta pCa50 [2]: 0.04
–,–,0.15,CC1SC(=O)NN=C1c1ccc2c(c1)C(C)(C)OC(=O)N2 (stereo not given),Change (Canis familiaris [4]): 67%; Change (Canis familiaris [6]): 13%
36,–,0.14,CC1SC(=O)NN=C1c1ccc2c(c1)C1(CC1)C(=O)N2 (stereo not given),–
520,0.16,–,CC1(C)C(=O)Nc2cc3[nH]c(-c4ccncc4)nc3cc21 [ADIBENDAN],–
18000,0.1,–,Cc1nc(O)c(N)cc1-c1ccccc1,–
–,–,-0.07,Cc1c(C2=NNC(=O)SC2C)ccc2c1C(C)(C)C(=O)N2 (stereo not given),IC50 [7]: 9200 nM
–,–,0.24,CC1SC(=O)NN=C1c1ccc2c(c1)C(C)(C)NC(=O)N2 (stereo not given),Change (Canis familiaris [4]): 38%; Change (Canis familiaris [6]): 9%
–,–,–,CSC1(C)C(=O)Nc2ccc(C3=NNC(=O)SC3C)cc21 (stereo not given),Delta pCa50 [8]: 0.33
–,–,–,CC1(C)C(=O)Nc2ccc(C3=NNC(=O)CC3)cc21,Delta pCa50 [8]: -0.04
1400,–,0.37,CC1SC(=O)NN=C1c1ccc2c(c1)C1(CCCS1)C(=O)N2 (stereo not given),–
–,–,0.45,CC1SC(=O)NN=C1c1ccc2c(c1)C(C)(C)CC(=O)N2 (stereo not given),Change (Canis familiaris [4]): 21%; Change (Canis familiaris [6]): 5%
–,–,0,O=C1CCc2cc(C3=NNC(=O)SC3)ccc2N1,–

IC50 [1] [nM],Delta pCa50 [3],Delta pCa50 [5],Compound,other results
–,0.11,–,CSC1(C)C(=O)Nc2ccc(C3=NNC(=O)CC3C)cc21 (stereo not given),–
–,0.15,–,CC1C(=O)Nc2ccc(C3=NNC(=O)SC3)cc21 (stereo not given),–
–,–,0.57,CC1SC(=O)NN=C1c1ccc2c(c1)C1(SCCS1)C(=O)N2 (stereo not given),IC50 [7]: 350 nM
–,0.07,–,CSC1(C)C(=O)Nc2ccc(C3=NNC(=O)CC3)cc21 (stereo not given),–
66000,-0.02,–,CC1(C)SC(=O)NN=C1c1ccc2c(c1)C(C)(C)C(=O)N2,–
–,0.16,–,CC1(C)C(=O)Nc2ccc(C3=NNC(=O)SC3)cc21,–
330,0.31,–,CC1SC(=O)NN=C1c1ccc2c(c1)C(C)(C)C(=O)N2 (stereo not given),Change (Canis familiaris [4]): 73%; Delta pCa50 [9]: 0.09; Delta pCa50 [10]: 0.24; Change (Canis familiaris [6]): 8%
1300,–,0.39,CC1SC(=O)NN=C1c1ccc2c(c1)C1(CCCCC1)C(=O)N2 (stereo not given),–
–,–,–,COc1cc([S+](C)[O-])ccc1-c1nc2cccnc2[nH]1 (stereo not given) [SULMAZOLE],IC50 [7]: 140000 nM
–,0.28,–,CSC1C(=O)Nc2ccc(C3=NNC(=O)SC3)cc21 (stereo not given),–
170,–,–,CC1NC(=O)NN=C1c1ccc2c(c1)C(C)(C)C(=O)N2 (stereo not given),Delta pCa50 [2]: -0.04
1100,–,0.35,CC1SC(=O)NN=C1c1ccc2c(c1)C1(CCCC1)C(=O)N2 (stereo not given),–
–,–,0.26,Cc1cc(C2=NNC(=O)SC2C)cc2c1NC(=O)C2(C)C (stereo not given),IC50 [7]: 240 nM
3300,–,-0.06,Cc1cc2c(cc1C1=NNC(=O)SC1C)C(C)(C)C(=O)N2 (stereo not given),–
–,–,0.76,CC1SC(=O)NN=C1c1ccc2c(c1)C1(SCCCS1)C(=O)N2 (stereo not given),Delta pCa50 [11]: 0.12; Delta pCa50 [12]: 0.65; IC50 [7]: 260 nM; Delta pCa50 [13]: 0.48

Compound,IC50 [1] [nM],Delta pCa50 [3],Delta pCa50 [5],other results
CC1[Se]C(=O)NN=C1c1ccc2c(c1)C(C)(C)C(=O)N2 (stereo not given),540,–,–,Delta pCa50 [2]: 0.3
